Measured values pooled from the literature.
Compare with care: the assays were run in different laboratories.
Target: Serine/threonine-protein kinase 38-like (STK38L, Homo sapiens, UniProt Q9Y2H1)

O=C(Nc1cnn(-c2csc(C(=O)NC3COC3)c2)c1)Nc1ccccc1Cl  remaining activity (enzyme activity; inhibitor; 5 µM): 103%
N#CC1c2c([nH]c3c(Cl)c(Cl)ccc23)C(=O)NC12CCCCC2 (racemic)  ΔTm (thermal stability; DSF; 10 µM): 0.2 °C
CCN1CCN(Cc2ccc(NC(=O)c3ccc(C)c(Oc4ccnc5[nH]ccc45)c3)cc2C(F)(F)F)CC1  inhibition (target engagement in cells; inhibitor; chemoproteomics; Huh-7; 10 µM): -12.7%
Cn1c2c(c3ccc(Cl)c(Cl)c31)C(C#N)C1(CCNCC1)NC2=O (racemic)  ΔTm (thermal stability; DSF; 10 µM): -0.2 °C
CN1CC(Oc2cnc(C#N)cc2-c2ccn3nc(NC(=O)C4CC4)cc3c2)C1  inhibition (enzyme activity; inhibitor; 1 µM): 27%
COc1cc(Cl)c(C(=O)N[C@@H](CN[C@H]2CC[C@@H](N)CC2)Cc2ccc(C#N)cc2)cc1-c1ccc(CN[C@H](C)c2ccc(C)cc2)o1  remaining activity (enzyme activity; inhibitor; 1 µM): 91%
CCN1CCN(Cc2ccc(NC(=O)c3ccc(C)c(/C=C/c4cnc5[nH]ccc5c4OC)c3)cc2C(F)(F)F)CC1  inhibition (target engagement in cells; inhibitor; chemoproteomics; A-375; 50 nM): -0.856%
Cn1c2c(Cl)c(Cl)ccc2c2cc(N)[nH]c(=O)c21  ΔTm (thermal stability; DSF; 10 µM): 0.3 °C
CN(C)c1ncnc(-c2ccc3nc(Nc4cc(CN5CCN(C(=O)CC(F)(F)F)CC5)ccn4)[nH]c3c2)c1Cl  remaining binding (cell-free assay; competition with immobilised ligand; 1 µM): 74%
Cn1c2c(c3ccc(Cl)c(Cl)c31)C(C#N)C(C)(C)NC2=O (centres unmarked)  ΔTm (thermal stability; DSF; 10 µM): -0.1 °C
CS(=O)(=O)c1cc(C2(NC(=O)c3cncc4c3cnn4-c3ccc(F)cc3)CC2)ccn1  remaining binding (cell-free assay; competition with immobilised ligand; 1 µM): 34%
Cn1c2c(Cl)c(Cl)ccc2c2cn[nH]c(=O)c21  ΔTm (thermal stability; DSF; 10 µM): 0.1 °C
COCCOc1nc(-c2ccc(Cl)nc2)nc2c1CN(C(=O)c1ncn3ccccc13)CC2  remaining binding (cell-free assay; competition with immobilised ligand; 0.1 µM): 100%
Cc1sc(C(=O)NC2COC2)cc1-n1cc(NC(=O)Nc2c(F)cccc2Cl)cn1  remaining activity (enzyme activity; inhibitor; 10 µM): 95.1%
CS(=O)(=O)N1CCCC(NC(=O)[C@H](CCC2CCCCC2)NC(=O)c2ccc(CNc3ncnc4c3nnn4-c3ccccc3)cc2)C1 (some centres unmarked)  remaining binding (binding; competition with immobilised ligand; 1 µM): 24%
CCN1CCC2(CC1)NC(=O)c1c(c3ccc(Cl)c(Cl)c3n1C)C2C#N (racemic)  ΔTm (thermal stability; DSF; 10 µM): 0 °C
O=C(O)[C@@H]1[C@@H](Cn2nnc3ccccc3c2=O)CC[C@H]1C(=O)c1ccc(OCCC2CCOCC2)cc1  remaining binding (binding; competition with immobilised ligand; 1 µM): 100%
COc1cc(-c2cc(-c3ccc(N4CCNCC4)cc3)cnc2C)cc(OC)c1OC  inhibition (enzyme activity; inhibitor; 1 µM): 0%
Cc1nc(N2CC[C@@H](O)C2)ncc1-c1cc(C(F)(F)F)cc2[nH]ncc12  remaining binding (binding; competition with immobilised ligand; 1 µM): 87%
Nc1ncnc2occ(-c3ccc(NC(=O)Nc4cc(C(F)(F)F)ccc4F)cc3)c12  remaining signal (cell-free assay; 20 µM): 17%
